The source of these data is ChEMBL document CHEMBL4261484, “Design, synthesis and anticonvulsant-analgesic activity of new N-[(phenoxy)alkyl]- and N-[(phenoxy)ethoxyethyl]aminoalkanols” (Medchemcomm, 2017).

Activity calls are given as the source filed them.

For series [1], the system named is Mus musculus. Nature of the series: Anticonvulsant activity in mouse assessed as protection against subcutaneous pentylenetetrazole-induced seizures at 100 mg/kg, ip measured for 30 mins post pentylenetetrazole challenge at 0.5 hrs after compound dosing relative to control. It is filed as functional.
Series [2] concerns Mus musculus. The series is described as follows: Neurotoxicity in mouse assessed as motor impairment by measuring loss of coordination at 21 mg/kg, ip measured for 60 secs by chimney test relative to control. It counts as toxicity, organism-based. Particulars: in vivo, 1 min. The procedure, abridged: (§1)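 Mice dosed ip; trained, selected animals placed in a horizontal tube 25 cm long and 2.5 cm in diameter, then tube reversed so mice must climb out backward. Read-outs: escape time (s) ± SEM and % animals losing coordination versus control. Unpaired t test.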

Series [3] relates to Mus musculus. Nature of the series: Analgesic activity in mouse assessed as decrease in time of paw licking during phase 2 at 21 mg/kg, ip measured for 15 to 30 mins by formalin test relative to control. It is filed as functional. More on the design: scale not given: the % may be the effect or the level left. The procedure, abridged:
(§2)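 Formalin test in mice: 20 μL of 5% formalin injected intraplantarly into the right hind paw. Each mouse was observed alone in a glass beaker for 30 min. Time (s) spent licking or biting the injected paw was recorded at 0–5 min (acute phase) and 15–30 min (inflammatory phase).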

For series [4], the system named is Mus musculus. The series is described as follows: Analgesic activity in mouse assessed as decrease in time of paw licking during phase 1 at 21 mg/kg, ip measured for 5 mins by formalin test relative to control. It counts as functional. More on the design: scale not given: the % may be the effect or the level left. The gist of the method: as §2
The test system of series [5] is Mus musculus. Nature of the series: Anticonvulsant activity in mouse assessed as protection against subcutaneous pentylenetetrazole-induced seizures by measuring latency time of tonic seizures at 100 mg/kg, ip measured for 30 mins post pentylenetetrazole challenge at 0.5 hrs after compound dosing (reference value: 562.8 to 614.9 secs). It counts as functional.
For series [6], the system named is HepG2. The series is described as follows: Cytotoxicity against human HepG2 cells assessed as effect on cell viability at 10 to 250 uM after 24 hrs by MTT assay. It is filed as cell-based. Particulars: hepg2, 24 h. The gist of the method: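 HepG2 cells grown in MEM with 10% FBS (37 °C, 5% CO2) and seeded at 1 × 10^4. After overnight culture, exposed to 10–250 μM for 24 h. MTT for 3 h, formazan dissolved, OD 570 nm. Viability is % of control ± SEM from three independent experiments.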

The test system of series [7] is HepG2. Nature of the series: Cytotoxicity against human HepG2 cells assessed as effect on cell viability at 10 to 250 uM after 24 hrs by neutral red assay. It is filed as cell-based. The following applies: hepg2, 24 h. The gist of the method: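 HepG2 cells seeded at 5 × 10^4 per well, then after 24 h given medium with 10–250 μM for 24 h. Viability by neutral red staining, OD 570 nm. Results are % of control ± SEM, three independent experiments.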

In series [8] the test system is Mus musculus. The series is described as follows: Toxicity in mouse at 100 mg/kg, ip measured during maximal electroshock seizure test. It is filed as organism-based. Particulars: in vivo.
Series [9] concerns Mus musculus. Nature of the series: Neurotoxicity in mouse assessed as motor impairment by measuring time of escaping from chimney at 21 mg/kg, ip measured for 60 secs (reference value: 8.87 +/- 1.79 secs). Particulars: in vivo, 1 min. It is filed as toxicity, organism-based. The procedure, abridged:
as §1

The nature of series [10]: Cytotoxicity against mouse CRL-2541 cells assessed as effect on cell viability at 10 to 250 uM after 24 hrs by MTT assay. It is filed as cell-based.
Series [11] concerns Mus musculus. Nature of the series: Anticonvulsant activity in mouse assessed as protection against maximal electroshock-induced seizures at 100 mg/kg, ip. It is filed as functional, organism-based. The procedure, abridged: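 Mice dosed ip; maximal seizures induced by auricular electroshock (25 mA, 500 V, 50 Hz, 0.2 s). Endpoint: hind-limb tonic extension; animals without it scored protected. Read-out is number protected over number tested.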

Series [12] deals with Mus musculus. The series is described as follows: Anticonvulsant activity in mouse assessed as increase in electroconvulsive threshold at 10 mg/kg, ip by maximal electroshock seizure threshold test relative to control. It counts as functional.
Series [13] relates to Mus musculus. The series is described as follows: Toxicity in mouse assessed as effect on spontaneous activity at 21 mg/kg, ip measured for 30 mins by photoresistor actometer relative to control. It is filed as organism-based. Particulars: in vivo, 0.5 h. The procedure, abridged:
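Mice dosed ip; locomotor activity by photoresistor actometers counting light-beam interruptions. Each mouse was habituated 30 min in a cage, then crossings were counted over a 30 min session. Data are mean ± SEM and % change vs control; unpaired t test.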

The subject of series [14] is Mus musculus. Nature of the series: Anticonvulsant activity in mouse assessed as current strength required to induce tonic hind-limb extension in 50% of the animals at 10 mg/kg, ip by maximal electroshock seizure threshold test (reference value: 6.05 to 8.13 mA). It counts as functional.
Series [15] concerns Mus musculus. The series is described as follows: Anticonvulsant activity in mouse assessed as increase in electroconvulsive threshold at 2.5 mg/kg, ip by maximal electroshock seizure threshold test relative to control. It counts as functional.
Series [16] is described as follows: Neurotoxicity in ip dosed mouse assessed as motor impairment measured for one min by rotarod test. It counts as toxicity, organism-based. The following applies: in vivo. The procedure, abridged: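 Mice trained on an accelerating rotarod, then tested at least 24 h later after ip pretreatment, on a rod turning at 10 rpm. Neurotoxicity was scored as failure to stay on the rod for one minute. Read-out is mice impaired over mice tested.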

The subject of series [17] is Mus musculus. Nature of the series: Anticonvulsant activity in mouse assessed as current strength required to induce tonic hind-limb extension in 50% of the animals at 2.5 mg/kg, ip by maximal electroshock seizure threshold test (reference value: 6.05 to 8.13 mA). It is filed as functional.
Series [18] in a line: Protection index, ratio of TD50 for neurotoxicity in ip dosed mouse by rotarod test to ED50 for anticonvulsant activity in mouse by maximal electroshock seizure test. It is filed as toxicity, organism-based. Particulars: in vivo, read-out: Ratio TD50/ED50.

With `Cc1cc(C)c(OCCCN2CCC(O)CC2)c(C)c1`, the outcome in the series with Mus musculus [1] was inactive. Moreover, the Activity in the series on Mus musculus [2] is 0%; in the series with Mus musculus [3] it was 4.87%; in the series on Mus musculus [4], 27.01%; in the series with HepG2 [6], “Non-Toxic”; with HepG2 [7] it was “Non-Toxic”; in the series with Mus musculus [8] it was “Non-Toxic”. In addition, the Activity result in [10] is “Non-Toxic”; with Mus musculus [12] it was 12.55%; in the series on Mus musculus [13], 19.76%; in the series on Mus musculus [14], 9.15 mA. Besides, the Time in the series with Mus musculus [5] was 275.4 s; in the series on Mus musculus [9], 6.5 s. The result with Mus musculus [11] was Active.

Regarding `O=C1NC(=O)C(c2ccccc2)(c2ccccc2)N1` [PHENYTOIN], the Activity with Mus musculus [15] stood at 23.31%; in the series on Mus musculus [17], 7.46 mA. In addition, the TD50 at 1 min in series [16] was 68.7 mg/kg. Moreover, the selectivity ratio in [18] stood at 10.3.
